B1: tRNA (parent)
chain: GUUCCGUUGGCGUAAUGGUAACGCGUCUCCCUCCUAAGGAGAAGACUGCGGGUUCGAGUCCCGUACGGAACG

Variants of: B1
Assay: yeast fitness, log relative to wild type (ln ratio); higher = fitter; tRNA-Arg(CCU), competitive growth, 37 C, 1 M NaCl
How it was run: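 A combinatorial tRNA-Arg(CCU) variant library was carried on a HIS3 centromeric plasmid in BY4742 lacking the chromosomal gene, from two independent transformations. Pools grew 4 generations in SC-HIS at 30 °C, then ~6.5 generations (~26.5 h) in SC-HIS 1M NaCl at 37 °C, with three outputs per input. Variants were counted by 125 bp paired-end Illumina sequencing. Fitness is ln of each genotype's generations (OD-scaled log2 output/input frequency, inverse-variance weighted across replicates) over the wild-type's.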
With G1A U2G G6A C27U A43C C66U A69G A70G the “yeast fitness (ln)” value was -0.447. In the case of U2G G6A A43C C66U A70G C71U, the “yeast fitness (ln)” value is reported as -0.186. For G6U C27U A43C C66U A69G A70U C71U, the “yeast fitness (ln)” value was -0.341. In the case of U2G G6U C27U A43C C66A, the “yeast fitness (ln)” value is reported as -0.0341. In the case of G1A G6A C27U C46U C66U A70U C71U, the “yeast fitness (ln)” value is reported as -0.478. In the case of G1A G6A C46U A70G C71U, the “yeast fitness (ln)” value is reported as -0.208. With G6A A43C C66U A69G A70U the “yeast fitness (ln)” value was -0.3. For U2G C27U A43C C46U A70G C71U, the “yeast fitness (ln)” value was -0.115. For U2C C27U C66U C71U, the “yeast fitness (ln)” value was -0.177. With U2G G6A A69G the “yeast fitness (ln)” value was -0.135. In the case of G1A A43C C46U A69G A70U C71U, the “yeast fitness (ln)” value is reported as -0.33. In the case of U2C G6A C27U A43C C46U C66U C71U, the “yeast fitness (ln)” value is reported as -0.122. In the case of G1A G6U C27U A43C C46U C66A A69G A70G C71U, the “yeast fitness (ln)” value is reported as -0.359. With G1A G6A A43C C66U the “yeast fitness (ln)” value was -0.195. For G1A G6A C27U C66U A70U C71U, the “yeast fitness (ln)” value was -0.461. With G6A C27U C46U C66A A69G A70G C71U the “yeast fitness (ln)” value was -0.221. With G6U A43C C66A A70U C71U the “yeast fitness (ln)” value was -0.29. For G1A U2G C27U A43C C46U C66U C71U, the “yeast fitness (ln)” value was -0.277. In the case of U2G G6U C27U A43C C46U C66U C71U, the “yeast fitness (ln)” value is reported as -0.356. With U2C G6A C46U the “yeast fitness (ln)” value was -0.0163. In the case of G6A C27U A70G C71U, the “yeast fitness (ln)” value is reported as -0.291. For U2C G6U C27U A43C C46U C66A A70U, the “yeast fitness (ln)” value was -0.0786. For G1A G6A A43C A69G A70U C71U, the “yeast fitness (ln)” value was -0.503. With G1A C27U C46U C66U A70U the “yeast fitness (ln)” value was -0.154. In the case of G1A U2C A69G A70U C71U, the “yeast fitness (ln)” value is reported as -0.321. In the case of U2G G6U C46U, the “yeast fitness (ln)” value is reported as -0.0208. For G1A U2G G6A C27U C46U A69G A70U C71U, the “yeast fitness (ln)” value was -0.379. In the case of G1A U2C G6U A43C A69G A70U C71U, the “yeast fitness (ln)” value is reported as -0.248. With G1A U2G G6U C46U C66U A70G C71U the “yeast fitness (ln)” value was -0.216. With G1A U2G G6A C27U A70G C71U the “yeast fitness (ln)” value was -0.336. For G1A U2C G6U A43C C46U C66A A69G A70U, the “yeast fitness (ln)” value was -0.0654. With G1A G6U A43C C46U C66A A70U the “yeast fitness (ln)” value was -0.242. With G1A U2G C66U A69G C71U the “yeast fitness (ln)” value was -0.254. For G1A U2G G6A C27U, the “yeast fitness (ln)” value was -0.0861. With G1A U2G G6A C27U C66A A69G A70G C71U the “yeast fitness (ln)” value was -0.353. In the case of U2G G6U C27U C66U A69G, the “yeast fitness (ln)” value is reported as -0.275. For G1A G6A A70G C71U, the “yeast fitness (ln)” value was -0.115. With C27U A43C C46U C66U A70U the “yeast fitness (ln)” value was -0.109. With C27U A43C C66A A69G A70G C71U the “yeast fitness (ln)” value was -0.369. In the case of G1A U2G C27U C66U A69G A70U, the “yeast fitness (ln)” value is reported as -0.35. In the case of G1A U2G A43C C46U A70G C71U, the “yeast fitness (ln)” value is reported as -0.342. With U2C G6A C27U A43C C46U C66U A70U C71U the “yeast fitness (ln)” value was -0.225. With G1A U2G G6U C46U C66A A70U C71U the “yeast fitness (ln)” value was 0.00484. In the case of G6A C27U A43C C66U A69G A70U, the “yeast fitness (ln)” value is reported as -0.452. With U2G C27U A43C C46U C66U A69G A70U C71U the “yeast fitness (ln)” value was -0.395. In the case of G1A G6U C66A A70G C71U, the “yeast fitness (ln)” value is reported as -0.0373. In the case of U2C G6A A43C C46U C66U A70U, the “yeast fitness (ln)” value is reported as -0.209. In the case of U2C A69G A70G, the “yeast fitness (ln)” value is reported as -0.0175. For G1A G6U C27U A43C C46U C66A A70G C71U, the “yeast fitness (ln)” value was -0.377. With G1A U2G G6U A43C C46U A70G the “yeast fitness (ln)” value was -0.235. For G1A U2G C27U C46U C66U A70G C71U, the “yeast fitness (ln)” value was -0.218. For G1A G6U A43C C66U A69G C71U, the “yeast fitness (ln)” value was -0.587. In the case of U2G G6A C66A, the “yeast fitness (ln)” value is reported as -0.111. For G1A G6U C27U A43C C46U C66U A69G A70U, the “yeast fitness (ln)” value was -0.452. In the case of G6A C27U C46U C66A A70U C71U, the “yeast fitness (ln)” value is reported as -0.234. In the case of U2C C27U C66A A69G A70U, the “yeast fitness (ln)” value is reported as -0.119. For G1A C46U C66A A69G A70U, the “yeast fitness (ln)” value was -0.0801. In the case of G1A U2C G6U C46U C66A C71U, the “yeast fitness (ln)” value is reported as -0.0738. For U2C G6U C27U C46U C66A A69G A70U C71U, the “yeast fitness (ln)” value was -0.319. With U2G G6A C27U C66A the “yeast fitness (ln)” value was -0.186. For U2C G6A A43C C46U C66U A69G A70U, the “yeast fitness (ln)” value was -0.3. With G6A C27U A43C C66A A70U C71U the “yeast fitness (ln)” value was -0.37. For U2G G6U C46U C66A A69G A70U, the “yeast fitness (ln)” value was 0.00778. In the case of G6U A43C C46U C66A, the “yeast fitness (ln)” value is reported as -0.00135. With G1A G6A C66U A70G C71U the “yeast fitness (ln)” value was -0.0543. With G1A C66A A70G C71U the “yeast fitness (ln)” value was -0.0638. In the case of C27U C46U C66A A69G A70U, the “yeast fitness (ln)” value is reported as -0.104. With U2G C27U C71U the “yeast fitness (ln)” value was -0.0721. With G1A G6U C27U A43C A69G A70G C71U the “yeast fitness (ln)” value was -0.34. With U2G G6A C71U the “yeast fitness (ln)” value was -0.0566. In the case of U2C C46U, the “yeast fitness (ln)” value is reported as 0.0244. With G1A U2G A43C C66A A70U the “yeast fitness (ln)” value was -0.12. In the case of G1A U2C G6A C46U C71U, the “yeast fitness (ln)” value is reported as -0.108. With G1A C27U A43C C46U C71U the “yeast fitness (ln)” value was -0.0315. With U2C C27U C46U C66A A69G A70U the “yeast fitness (ln)” value was -0.114. For G1A U2G C27U C66U C71U, the “yeast fitness (ln)” value was -0.244. In the case of G1A U2C C27U A43C C66U A69G A70G C71U, the “yeast fitness (ln)” value is reported as -0.21. In the case of U2C A43C A70U C71U, the “yeast fitness (ln)” value is reported as -0.102. For G1A U2C C46U A69G C71U, the “yeast fitness (ln)” value was -0.134. In the case of U2G G6A A43C C46U C66U A70U C71U, the “yeast fitness (ln)” value is reported as -0.175. In the case of G1A U2G G6A C46U C66A A70U C71U, the “yeast fitness (ln)” value is reported as -0.134. In the case of G6U C27U A43C C66U A70G C71U, the “yeast fitness (ln)” value is reported as -0.352. For G6A C27U C66U A69G, the “yeast fitness (ln)” value was -0.0541. For G1A U2G C27U A69G A70G, the “yeast fitness (ln)” value was -0.242.
